Source: ChEMBL document CHEMBL3994613, “Diaryltriazenes as antibacterial agents against methicillin resistant Staphylococcus aureus (MRSA) and Mycobacterium smegmatis” (Eur J Med Chem, 2017)
In brackets after ≈: the same amount, converted by molar mass.

Key:
Klebsiella pneumoniae [1] = test: Antibacterial activity against Klebsiella pneumoniae ATCC 13882 after 18 to 20 hrs by broth microdilution method; assay type: functional
Outline: (§1)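 Broth microdilution per EUCAST in TSB broth. Inoculum prepared by CLSI direct colony suspension from 20–24 h TSA colonies, final 3×10^4 CFU/mL. Aerobic incubation for 18–20 h at 37 °C, growth read on plate reader, at least one duplicate.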

Streptococcus pneumoniae [2] = test: Antibacterial activity against Streptococcus pneumoniae R6 after 18 to 20 hrs by broth microdilution method; assay type: functional
Outline: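 Broth microdilution per EUCAST in BHI broth. Inoculum from colonies on BHI agar with 5% sheep blood, final 5×10^4 CFU/mL. Read after 18–20 h anaerobic incubation at 37 °C.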

Streptococcus pneumoniae [3] = test: Bactericidal activity against Streptococcus pneumoniae R6 after 18 to 20 hrs by broth microdilution method; assay type: functional
[4] = Stability of the compound in organic solvent; assay type: physicochemical
Saccharomyces cerevisiae = test: Antibacterial activity against Saccharomyces cerevisiae after 18 to 20 hrs by microdilution method
Outline: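 Microdilution in YEP broth against wild-type yeast grown on YEP agar. Final inoculum 1×10^5 CFU/mL. Read after 18–20 h aerobic incubation at 30 °C on plate reader, at least one duplicate.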

[5] = Solubility of the compound in water; assay type: physicochemical; conditions: buffer
Bacillus subtilis [6] = test: Antibacterial activity against Bacillus subtilis ATCC 6051 after 18 to 20 hrs by broth microdilution method; assay type: functional
Outline: (§2)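 Broth microdilution per EUCAST in LB broth. Inoculum from 20–24 h colonies by CLSI direct colony suspension (LB agar for E. coli), final 2×10^4 CFU/mL. Read after 18–20 h aerobic incubation at 37 °C on plate reader, at least one duplicate.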

Escherichia coli [7] = test: Antibacterial activity against N43 CGSC 5583 knock out Escherichia coli after 18 to 20 hrs by microdilution method; assay type: functional; outline: as §2
Klebsiella pneumoniae [8] = test: Antibacterial activity against Klebsiella pneumoniae ATCC 700603 after 18 to 20 hrs by broth microdilution method; assay type: functional; outline: as §1
Pseudomonas aeruginosa = test: Antibacterial activity against Pseudomonas aeruginosa PA0001 after 18 to 20 hrs by broth microdilution method; assay type: functional
Outline: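 EUCAST broth microdilution in LB broth. Inoculum from 20–24 h LB agar colonies (CLSI direct colony suspension), final 3×10^4 CFU/mL. Aerobic incubation 18–20 h at 37 °C, plate-reader read-out, at least one duplicate.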

Bacillus subtilis [9] = test: Bactericidal activity against Bacillus subtilis ATCC 6051 after 18 to 20 hrs by broth microdilution method; assay type: functional
Staphylococcus aureus [10] = test: Antibacterial activity against methicillin-resistant Staphylococcus aureus USA300 after 18 to 20 hrs by microdilution method; assay type: functional
Outline: (§3)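 EUCAST broth microdilution in LB broth. Inoculum prepared by direct colony suspension from 20–24 h LB agar (E. coli DH10β) or 5% sheep blood BHI agar (MRSA USA300) growth. Final inoculum 2×10^4 CFU/mL, 18–20 h aerobic at 37 °C, growth read on a plate reader, at least duplicate.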

Enterococcus faecalis [11] = test: Antibacterial activity against vancomycin resistant Enterococcus faecalis 501 after 18 to 20 hrs by broth microdilution method; assay type: functional
Outline: (§4)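 EUCAST microdilution in BHI broth. Inoculum from 20–24 h colonies on 5% sheep blood BHI agar, final 3×10^4 CFU/mL, 18–20 h aerobic at 37 °C, plate reader, at least duplicate.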

[12] = Stability of the compound in water; assay type: physicochemical; conditions: buffer
[13] = tested on: Mycolicibacterium smegmatis; test: Bactericidal activity against Mycobacterium smegmatis MC2 155 after 96 hrs by microdilution method; assay type: functional; conditions: str. MC2 155, 96 h
Outline: (§5)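 Microdilution in TSB broth. Inoculum from colonies grown 96 h on TSA, final 1×10^5 CFU/mL, aerobic 94–98 h at 37 °C, growth read on a plate reader, at least duplicate.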

[14] = Stability of the compound in solid state; assay type: physicochemical
Staphylococcus aureus [15] = test: Bactericidal activity against methicillin-resistant Staphylococcus aureus 1653 after 18 to 20 hrs by broth microdilution method; assay type: functional
Outline: (§6)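 EUCAST broth microdilution in LB broth. Inoculum from 20–24 h colonies on 5% sheep blood BHI agar, final 3×10^4 CFU/mL, 18–20 h aerobic at 37 °C, plate reader, at least duplicate.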

[16] = tested on: Mycolicibacterium smegmatis; test: Antimycobacterial activity against Mycobacterium smegmatis MC2 155 after 94 to 98 hrs by microdilution method; assay type: functional; conditions: str. MC2 155; outline: as §5
Acinetobacter baumannii [17] = test: Antibacterial activity against Acinetobacter baumannii ATCC 19606 after 18 to 20 hrs by broth microdilution method; assay type: functional; conditions: ATCC 19606 = CIP 70.34 = JCM 6841; outline: as §1
Staphylococcus aureus [18] = test: Bactericidal activity against methicillin-resistant Staphylococcus aureus USA300 after 18 to 20 hrs by microdilution method; assay type: functional; outline: as §3
Staphylococcus aureus [19] = test: Induction of membrane integrity impairment in Staphylococcus aureus USA300 assessed as cells with intact membrane at 2 ug/ml measured after 30 mins by Baclight assay relative to control; assay type: functional
Outline: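 LIVE/DEAD BacLight fluorescence assay. Dye was then added and incubated 15 min in the dark at room temperature. Intact membrane % came from a live/dead (isopropanol-killed) standard curve, at least triplicate, mean±SD.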

Acinetobacter baumannii [20] = test: Antibacterial activity against Acinetobacter baumannii ATCC BAA-1605 after 18 to 20 hrs by broth microdilution method; assay type: functional; outline: as §1
Escherichia coli [21] = test: Antibacterial activity against Escherichia coli DH10beta harboring pHuLUC3 after 18 to 20 hrs by microdilution method; assay type: functional; outline: as §3
Staphylococcus aureus [22] = test: Antibacterial activity against methicillin-resistant Staphylococcus aureus 1653 after 18 to 20 hrs by broth microdilution method; assay type: functional; outline: as §6
Escherichia coli [23] = test: Antibacterial activity against Escherichia coli D22 after 18 to 20 hrs by microdilution method; assay type: functional; outline: as §2
Escherichia coli [24] = test: Bactericidal activity against Escherichia coli D22 after 18 to 20 hrs by microdilution method; assay type: functional
Enterococcus faecalis [25] = test: Bactericidal activity against vancomycin resistant Enterococcus faecalis 501 after 18 to 20 hrs by broth microdilution method; assay type: functional; outline: as §4
Escherichia coli [26] = test: Bactericidal activity against Escherichia coli DH10beta harboring pHuLUC3 after 18 to 20 hrs by microdilution method; assay type: functional; outline: as §3
[27] = tested on: Mycolicibacterium smegmatis; test: Antimycobacterial activity against Mycobacterium smegmatis MC2 155 after 3 days by broth macrodilution method; assay type: functional; conditions: str. MC2 155, 72 h

| SMILES | MIC (Klebsiella pneumoniae [1]) [µg/mL] | MIC (Streptococcus pneumoniae [2]) [µg/mL] | MBC (Streptococcus pneumoniae [3]) [µg/mL] | Stability [4] | MIC (Saccharomyces cerevisiae) [µg/mL] | solubility [5] | MIC (Bacillus subtilis [6]) [µg/mL] | MIC (Escherichia coli [7]) [µg/mL] | MIC (Klebsiella pneumoniae [8]) [µg/mL] | MIC (Pseudomonas aeruginosa) [µg/mL] | MBC (Bacillus subtilis [9]) [µg/mL] | MIC (Staphylococcus aureus [10]) [µg/mL] | MIC (Enterococcus faecalis [11]) [µg/mL] | Stability [12] | MBC [13] [µg/mL] | Stability [14] | MBC (Staphylococcus aureus [15]) [µg/mL] | MIC [16] [µg/mL] | MIC (Acinetobacter baumannii [17]) [µg/mL] | MBC (Staphylococcus aureus [18]) [µg/mL] | also measured |
| --- | --- | --- | --- | --- | --- | --- | --- | --- | --- | --- | --- | --- | --- | --- | --- | --- | --- | --- | --- | --- | --- |
| O=C(c1ccccc1F)N(/N=N/c1ccc([N+](=O)[O-])cc1C(F)(F)F)c1ccc([N+](=O)[O-])cc1C(F)(F)F | > 128 | 0.5 (≈ 0.917 µM) | 1 (≈ 1.83 µM) | Stable | > 128 | Soluble | 2 (≈ 3.67 µM) | > 128 | > 128 | > 128 | > 64 | 0.25 (≈ 0.458 µM) | > 128 | Stable | 128 (≈ 235 µM) | Stable | 4 (≈ 7.34 µM) | 16 (≈ 29.3 µM) | > 128 | 0.5 (≈ 0.917 µM) | Cells with intact membrane (Staphylococcus aureus [19]): 103.8%; MIC (Acinetobacter baumannii [20]): > 128 µg/mL; MIC (Escherichia coli [21]): > 128 µg/mL; MIC (Staphylococcus aureus [22]): 0.5 µg/mL (≈ 0.917 µM); MIC (Escherichia coli [23]): > 128 µg/mL |
| FC(F)(F)c1cc(Cl)ccc1/N=N/Nc1ccc(Cl)cc1C(F)(F)F | > 128 | 0.5 (≈ 1.24 µM) | 1 (≈ 2.49 µM) | Stable | > 128 | Soluble | 1 (≈ 2.49 µM) | > 128 | > 128 | > 128 | 32 (≈ 79.6 µM) | 1 to 128 (≈ 2.49 to 318 µM) | 2 (≈ 4.97 µM) | Stable | 128 (≈ 318 µM) | Stable | 1 (≈ 2.49 µM) | 8 (≈ 19.9 µM) | > 128 | 1 (≈ 2.49 µM) | MBC (Escherichia coli [24]): > 128 µg/mL; MBC (Enterococcus faecalis [25]): > 128 µg/mL; Cells with intact membrane (Staphylococcus aureus [19]): 31.2%; MIC (Acinetobacter baumannii [20]): > 128 µg/mL; MIC (Escherichia coli [21]): > 128 µg/mL; MIC (Staphylococcus aureus [22]): 1 µg/mL (≈ 2.49 µM); MIC (Escherichia coli [23]): 2 µg/mL (≈ 4.97 µM) |
| CC(=O)N(/N=N/c1ccc([N+](=O)[O-])cc1C(F)(F)F)c1ccc([N+](=O)[O-])cc1C(F)(F)F | > 128 | 0.06 (≈ 0.129 µM) | 0.5 (≈ 1.07 µM) | Stable | > 128 | Soluble | 0.125 (≈ 0.269 µM) | > 128 | > 128 | > 128 | 4 (≈ 8.6 µM) | 0.25 (≈ 0.537 µM) | 4 (≈ 8.6 µM) | Stable | 128 (≈ 275 µM) | Stable | 0.5 (≈ 1.07 µM) | 16 (≈ 34.4 µM) | > 128 | 0.25 (≈ 0.537 µM) | MBC (Escherichia coli [26]): > 128 µg/mL; MBC (Escherichia coli [24]): > 128 µg/mL; MBC (Enterococcus faecalis [25]): > 128 µg/mL; Cells with intact membrane (Staphylococcus aureus [19]): 103%; MIC (Acinetobacter baumannii [20]): > 128 µg/mL; MIC (Escherichia coli [21]): 64 µg/mL (≈ 138 µM); MIC (Staphylococcus aureus [22]): 0.25 µg/mL (≈ 0.537 µM); MIC (Escherichia coli [23]): 1 µg/mL (≈ 2.15 µM) |
| O=C(c1ccccc1)N(/N=N/c1ccc([N+](=O)[O-])cc1C(F)(F)F)c1ccc([N+](=O)[O-])cc1C(F)(F)F | > 128 | 0.5 (≈ 0.948 µM) | 1 (≈ 1.9 µM) | Stable | > 128 | Soluble | 0.5 (≈ 0.948 µM) | > 128 | > 128 | > 128 | 16 (≈ 30.3 µM) | 0.5 to 2 (≈ 0.948 to 3.79 µM) | > 128 | Stable | > 128 | Stable | 1 (≈ 1.9 µM) | 32 (≈ 60.7 µM) | > 128 | 0.5 to 2 (≈ 0.948 to 3.79 µM) | MBC (Escherichia coli [26]): > 128 µg/mL; Cells with intact membrane (Staphylococcus aureus [19]): 95.8%; MIC (Acinetobacter baumannii [20]): > 128 µg/mL; MIC (Escherichia coli [21]): ≥ 128 µg/mL; MIC (Staphylococcus aureus [22]): 0.5 µg/mL (≈ 0.948 µM); MIC (Escherichia coli [23]): > 128 µg/mL |
| CC1(C)S[C@@H]2[C@H](NC(=O)[C@H](N)c3ccc(O)cc3)C(=O)N2[C@H]1C(=O)O [AMOXICILLIN] | – | – | – | – | – | – | – | – | – | – | – | – | – | – | – | – | – | – | – | – | MIC [27]: 8 to 16 µg/mL (≈ 21.9 to 43.8 µM) |
| CC1(C)S[C@@H]2[C@H](NC(=O)[C@H](N)c3ccccc3)C(=O)N2[C@H]1C(=O)O [AMPICILLIN] | – | – | – | – | – | – | – | – | – | – | – | – | – | – | – | – | – | – | – | – | MIC [27]: 128 µg/mL (≈ 366 µM) |
